Source: PubChem BioAssay
The list is not random: actives were taken first. Their share in the collection is about 2.5%.
TRPC4 inh: inhibitors of mouse TRPC4 channel; Q9QUQ5; HEK293 TRPC4beta/mu-opioid, DAMGO-evoked Fluo4 calcium flux; stronger effect = lower value; B-score at 10 µM; 0.39% of 300,000 active; AID 2247;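 active = B-score over 3 SD under the library average, no early fluorescence shift, positive overall ratio signal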
Target sequence (Q9QUQ5 whole entry, looked up): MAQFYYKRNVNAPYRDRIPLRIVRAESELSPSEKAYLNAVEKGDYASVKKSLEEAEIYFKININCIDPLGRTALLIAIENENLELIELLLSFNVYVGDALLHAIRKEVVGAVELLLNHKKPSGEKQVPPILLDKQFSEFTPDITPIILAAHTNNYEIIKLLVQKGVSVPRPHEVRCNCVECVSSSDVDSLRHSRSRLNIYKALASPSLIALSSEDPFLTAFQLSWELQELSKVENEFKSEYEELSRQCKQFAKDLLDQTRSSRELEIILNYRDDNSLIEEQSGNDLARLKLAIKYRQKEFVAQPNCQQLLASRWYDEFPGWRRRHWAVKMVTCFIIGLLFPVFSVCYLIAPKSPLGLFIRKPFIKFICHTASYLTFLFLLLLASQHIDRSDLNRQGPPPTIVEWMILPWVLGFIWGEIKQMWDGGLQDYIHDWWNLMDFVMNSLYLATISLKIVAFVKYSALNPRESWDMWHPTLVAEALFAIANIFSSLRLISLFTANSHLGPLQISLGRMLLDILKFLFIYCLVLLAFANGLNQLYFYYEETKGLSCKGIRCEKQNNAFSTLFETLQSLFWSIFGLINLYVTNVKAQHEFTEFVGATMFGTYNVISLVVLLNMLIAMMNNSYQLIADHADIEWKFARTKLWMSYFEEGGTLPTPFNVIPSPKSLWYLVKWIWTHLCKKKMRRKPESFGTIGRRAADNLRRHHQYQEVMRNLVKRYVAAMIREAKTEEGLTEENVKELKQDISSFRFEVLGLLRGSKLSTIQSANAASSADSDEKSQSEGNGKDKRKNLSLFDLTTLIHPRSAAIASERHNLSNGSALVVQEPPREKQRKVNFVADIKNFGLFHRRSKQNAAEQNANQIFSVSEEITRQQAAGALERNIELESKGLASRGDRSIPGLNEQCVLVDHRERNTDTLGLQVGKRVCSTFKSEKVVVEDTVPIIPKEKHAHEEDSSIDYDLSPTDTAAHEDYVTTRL
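Assay system: HEK293 cells with stable TRPC4beta plus mu-opioid receptor expression; Probe or stimulus: DAMGO in two steps, submaximal then maximal; Dosing: single-point compound dosing; Measured by: Fluo4 calcium-dye fluorescence, kinetic read; Read-out basis: B score from integrated Fluo4 fluorescence ratio.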
TRPC4 PAM: allosterically enhances the mouse TRPC4 cation channel | AID 2227 | Q9QUQ5 | 0.42% of 310,000 active | B-score at 10 µM | HEK293 TRPC4beta/mu-opioid, DAMGO EC20, Fluo-4 Ca2+ flux; stronger effect = higher value;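 active = B-score of calcium response area above 5 SD of library B-scores, with initial fluorescence ratio within 5 SD of library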;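 also: B-score of integrated fluorescence ratio over time as area under calcium response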
TRPC6 inhibitor: blocks the mouse TRPC6 cation channel | B-score at 10 µM | HEK293-TRPC6, membrane potential dye, ACh-evoked depolarization; stronger effect = lower value | Q61143 | 1.1% of 310,000 active;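 active = B-score under library mean minus 3 SD, initial fluorescence not abnormally high, positive integrated signal ratio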;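 also: B-score derived from integrated fluorescence ratio over the kinetic read; more negative B-score means stronger inhibition of depolarization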
Platelet DG rel: modulates dense granule release in human platelets; human platelet-rich plasma, SFLLRN dense granule ATP release, luminescence; 0.22% of 300,000 active; inhibition, %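 (compounds screened at 7.5 µM in platelet-rich plasma)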;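 active = mean replicate score, as percent of positive control, at or above 50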
TRPC6 act: activates the mouse TRPC6 cation channel. Q61143. HEK293-TRPC6 membrane potential dye fluorescence; stronger effect = higher value. B-score at 10 µM. 0.13% of 310,000 active. AID 2550;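 active = B-score of the integrated fluorescence ratio above library mean plus 3 SD, and starting fluorescence ratio within library mean plus 5 SD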;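 also: higher score means more depolarization so channel activation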
TRPC4 act: TRPC4 (mouse) channel activation | Q9QUQ5 | HEK293 TRPC4beta/mu-opioid, Fluo4 calcium fluorescence; stronger effect = higher value | B-score at 10 µM | 0.49% of 310,000 active | AID 2237;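 active = B-score above 5 SD of library B-scores, and initial fluorescence ratio not above library mean plus 5 SD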;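 also: positive B-score marks a calcium rise read as TRPC4 activation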
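Test system: HEK293 cells stably co-expressing mouse TRPC4beta and mu-opioid receptor | Schedule: Fluo4 dye loading 45 min at room temperature, 110 s recording | Measured by: Kinetic Fluo4 calcium fluorescence, 5 s baseline at 1 Hz | Evaluation: B score of integrated ratio | Controls: Buffer (low) and maximal DAMGO (high)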
Numbers without * were called inactive; i = inactive.

SMILES	TRPC4 inh	TRPC4 PAM	TRPC6 inhibitor	Platelet DG rel	TRPC6 act	TRPC4 act
C/C(=N\N(c1ccccc1)c1ccccc1)c1ccc(N)cc1	i	24*	i	-4	i	i
O=C(COc1ccccc1Cl)c1ccc[nH]1	i	i	i	-1	i	i
O=C(Nc1nnc(-c2ccc3c(c2)CCCC3)o1)c1ccccc1	i	i	i	-2	i	66*
C=CS(=O)(=O)c1sc(Cl)c(N2CCOCC2)c1[N+](=O)[O-]	-6*	i	i	-6	i	i
O=C(NCCCN1CCCC1=O)c1ccc(CNS(=O)(=O)c2ccc(F)cc2)cc1	i	37*	i	-2	i	i
O=C(CNc1cccc(C(F)(F)F)c1)N/N=C/c1ccccc1C(=O)O	i	i	i	-1	i	i
C=CCOc1ccccc1CNCc1cccnc1	i	i	i	-5	i	i
COc1cc2c(cc1OC)-c1cc(Nc3ccc(C)cc3)nc(=O)n1CC2	i	i	i	113*	i	i
O=C(COc1ccc(Cl)cc1)Nc1ccc(C(=O)O)cc1NC(=O)COc1ccc(Cl)cc1	-6*	i	i	18	i	i
CCOC(=O)C(CCCCOc1cccc(CC)c1)C(=O)OCC	i	i	i	7	i	i
Cc1cc(=O)oc2cc(NC(=O)c3cc([N+](=O)[O-])ccc3N3CCOCC3)ccc12	i	i	i	14	i	i
C[N+]1(C)CCC(=C2c3ccccc3CC(=O)c3sccc32)CC1	i	i	-6.4*	18	i	i
Cc1nn(CCc2nc(-c3ccco3)cs2)c2[nH]c(=O)cc(C(F)(F)F)c12	i	i	i	-12	i	i
CC(O)(C#CCN1CCCCCC1)c1ccccc1 (configuration not stated)	i	i	i	-1	i	i
O=c1c2cc(Br)ccc2nc(-c2cccc(C(F)(F)F)c2)n1O	i	i	i	12	i	193*
Cc1cccc(NC(=S)NC2CC3CCC(C2)N3Cc2ccco2)c1C (configuration not stated)	i	i	i	-8	i	i
ON1C(c2ccccc2C(F)(F)F)N(O)[C@H]2CCCC[C@H]21 (some centres not stated)	i	i	i	-1	i	i
Cc1cccc(C(=O)NNC(=S)NC(=O)c2ccccc2)c1	i	i	i	-6	i	173*
Brc1ccccc1C1CC(c2ccccc2)=Nc2ccccc2N1 (configuration not stated)	i	i	i	5	i	i
NS(=O)(=O)c1ccc(CCNC(=O)C2CCCN2S(=O)(=O)c2cccc3nsnc23)cc1 (configuration not stated)	i	i	i	5	i	i
Cc1ccc(CNC(=O)CSc2nc(=O)n3ccccc3n2)cc1	-6*	i	i	-1	i	i
O=C(COc1ccccc1)NNC(=S)NC(=O)c1ccc(Cl)cc1Cl	i	i	i	0	i	69*
CC(C)(CO)NCC(O)COc1ccc2c(c1)CCC2 (configuration not stated)	i	i	i	51*	i	i
CCCCNC(=O)c1cc2c(-c3ccc(Cl)cc3)nn(C)c2s1	i	i	i	-2	i	i
CN1CCN(S(=O)(=O)c2ccc(Cl)cc2)CC1	i	i	i	-18	i	48*
SMILES	TRPC4 inh	TRPC4 PAM	TRPC6 inhibitor	Platelet DG rel	TRPC6 act	TRPC4 act
COc1ccccc1N1CCN(C2CCCN(Cc3ccccc3OCCO)C2)CC1 (configuration not stated)	i	12*	i	6	i	i
Cc1onc(-c2ccccc2)c1C(=O)N(Cc1ccco1)Cc1cccs1	i	i	i	8	i	i
Cc1ccccc1CN1CCCC(C(=O)Nc2ccccc2Oc2cccnc2)C1 (configuration not stated)	-7*	i	i	2	i	i
O=C(NC(=S)NNC(=O)c1ccccc1O)c1ccccc1	i	i	i	-10	i	i
CN1CCN(c2ccc(NC(=O)c3ccc(Br)o3)cc2)CC1	-7*	i	i	11	i	i
Cc1cc(C)n2nc(C(=O)OCC(=O)N(C)CC(=O)Nc3ccccc3Cl)nc2n1	i	i	i	-8	i	i
COC(=O)/C=C1\SC(=NC(=O)c2cccc(Cl)c2)NC1=O	-6*	i	i	-3	i	i
C/C(=N\O)c1sc(-c2ccccc2)nc1C	i	i	i	7	i	i
CCN1C(=O)[C@H]2[C@@H](c3ccc(C)cc3)N3C(=O)N(c4cccc(F)c4)C(=O)[C@@]3(C)[C@H]2C1=O	i	i	i	2	i	i
Cc1ccc(CNS(=O)(=O)c2cn(C)c(=O)n(C)c2=O)cc1	i	i	i	3	i	i
Cc1cccc(C(=O)NC(=S)NNC(=O)COc2ccc(Cl)cc2)c1	i	i	i	13	i	68*
CCN1CCN(c2ccc(S(=O)(=O)N3CCOCC3)cc2NC(=O)/C=C/c2ccc(OC)cc2OC)CC1	i	i	i	-1	i	101*
CCN(CC)CCCNC(=O)c1ccc2c(SCC(=O)O)c3c(nc2c1)CCC3	i	i	i	-1	i	i
CN1CCN(C2Cc3ccccc3Sc3cc(C(F)(F)F)ccc32)CC1 (configuration not stated)	i	i	i	-12	i	i
C=CCN(C/C(=N\O)c1sc(C(=O)OCC)nc1C)c1cccc(Br)c1	i	i	i	0	i	i
COc1ccc(-n2c3c(cc(C(=O)NNc4ccccc4)c2=O)C(=O)CC(C)(C)C3)cc1	i	i	i	2	i	70*
CCOc1ccc(CSC2=NCCN2)cc1[N+](=O)[O-]	i	11*	i	0	i	i
c1ccc(Cc2c[nH]c3ccccc23)cc1	-5*	i	i	-1	i	i
C/C(=N/NC(=O)c1cc2ccccc2cc1O)C1C(=O)c2ccccc2C1=O	i	i	i	-2	i	i
CC(O)CNC12CC3CC(CC(C3)C1)C2 (configuration not stated)	i	i	i	-7	i	i
CCN(CC)c1ccc2c(Cl)c(Br)c(=O)oc2c1	-6*	i	i	10	i	i
CCC(CC)C(=O)c1c[nH]c(C(=O)NCc2ccc(F)cc2)c1	i	i	i	-1	i	i
O=C(N/N=C/c1ccc2c(c1)OCO2)c1cccs1	i	i	i	7	i	i
CCCn1c(SCC(=O)NC(=O)Nc2ccc(C)cc2C)n[nH]c1=O	i	12*	i	-3	i	i
